Measurements: ChEMBL document CHEMBL1152715, “13-Methyl-substituted des-C,D analogs of (20S)-1alpha,25-dihydroxy-2-methylene-19-norvitamin D3 (2MD): synthesis and biological evaluation” (Bioorg Med Chem, 2009)

Columns and labels:
Vitamin D3 receptor [1] = molecular target: T1, Vitamin D3 receptor (Rattus norvegicus, UniProt P13053); assay: Displacement of [3H]1-alpha,25-(OH)2D3 from rat recombinant full length VDR
T1 sequence (P13053 whole entry): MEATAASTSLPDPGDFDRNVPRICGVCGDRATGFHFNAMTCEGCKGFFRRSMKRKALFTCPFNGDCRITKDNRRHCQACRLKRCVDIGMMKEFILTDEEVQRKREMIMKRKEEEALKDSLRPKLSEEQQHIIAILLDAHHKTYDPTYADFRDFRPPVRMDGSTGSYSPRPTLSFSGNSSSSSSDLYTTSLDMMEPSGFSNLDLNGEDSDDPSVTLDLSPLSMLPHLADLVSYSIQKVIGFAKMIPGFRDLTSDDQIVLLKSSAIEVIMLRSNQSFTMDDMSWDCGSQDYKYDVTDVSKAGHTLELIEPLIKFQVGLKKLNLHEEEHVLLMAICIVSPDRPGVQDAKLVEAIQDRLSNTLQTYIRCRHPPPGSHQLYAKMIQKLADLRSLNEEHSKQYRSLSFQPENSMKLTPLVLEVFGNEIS
Method in brief: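 It was incubated overnight on ice with 1 nM (final) [3H]1α,25-(OH)2D3 plus unlabeled competitor, ethanol <10%. Bound ligand was collected on hydroxylapatite, washed and scintillation counted. […] Runs were in duplicate.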

HL-60 [2] = assay: Induction of cell differentiation of human HL60 cells to monocytes by NBT reduction assay; format: functional, cell-based
Vitamin D3 receptor [3] = molecular target: T1, Vitamin D3 receptor; assay: Activity at VDR in rat ROS 17/2.8 cells assessed as transcriptional activation of 24-hydroxylase gene promoter after 16 hrs by luciferase reporter gene assay; format: cell-based
Method in brief: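 ROS 17/2.8 rat osteosarcoma cells stably transfected with a 24-hydroxylase promoter–luciferase reporter were dosed over a concentration range and harvested 16 h later. Luciferase was read on a luminometer.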

HL-60 [4] = assay: Ratio of EC50 of drug to EC50 of 1-alpha,25-(OH)2D3 for induction of cell differentiation of human HL60 cells to monocytes by NBT reduction assay
Rattus norvegicus [5] = assay: Effect on bone calcium mobilization in vitamin D-deficient weanling rat assessed as increase in serum calcium level at 1.9 ug/kg, ip administered as 7 consecutive daily doses measured 24 hrs after last dose relative to untreated control; format: functional
Method in brief: (§1)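 Weanling male rats were fed a 0.47% Ca diet for 1 week, then a 0.02% Ca diet for 3 weeks. In the final week they received daily intraperitoneal doses for 7 days in 0.1 mL propylene glycol/ethanol (95:5); controls got vehicle. There were 5–6 rats per group. Serum Ca and the intestinal serosal/mucosal Ca ratio were compared with vehicle.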

Rattus norvegicus [6] = assay: Effect on bone calcium mobilization in vitamin D-deficient weanling rat assessed as increase in serum calcium level at 5.7 ug/kg, ip administered as 7 consecutive daily doses measured 24 hrs after last dose relative to untreated control; format: functional; method in brief: as §1
Rattus norvegicus [7] = assay: Effect on bone calcium mobilization in vitamin D-deficient weanling rat assessed as increase in serum calcium level at 22.8 ug/kg, ip administered as 7 consecutive daily doses measured 24 hrs after last dose relative to untreated control; format: functional; method in brief: as §1
Rattus norvegicus [8] = assay: Effect on bone calcium mobilization in vitamin D-deficient weanling rat assessed as increase in serum calcium level at 5.5 ug/kg, ip administered as 7 consecutive daily doses measured 24 hrs after last dose relative to untreated control; format: functional; method in brief: as §1
Rattus norvegicus [9] = assay: Effect on bone calcium mobilization in vitamin D-deficient weanling rat assessed as increase in serum calcium level at 55 ug/kg, ip administered as 7 consecutive daily doses measured 24 hrs after last dose relative to untreated control; format: functional; method in brief: as §1
Rattus norvegicus [10] = assay: Effect on bone calcium mobilization in vitamin D-deficient weanling rat assessed as increase in serum calcium level at 165 ug/kg, ip administered as 7 consecutive daily doses measured 24 hrs after last dose relative to untreated control; format: functional; method in brief: as §1
Rattus norvegicus [11] = assay: Effect on calcium transport in vitamin D-deficient weanling rat intestine assessed as increase in ratio of serosal to mucosal calcium level at 5.5 ug/kg, ip administered as 7 consecutive daily doses measured 24 hrs after last dose; format: functional; method in brief: as §1
Rattus norvegicus [12] = assay: Effect on calcium transport in vitamin D-deficient weanling rat intestine assessed as increase in ratio of serosal to mucosal calcium level at 55 ug/kg, ip administered as 7 consecutive daily doses measured 24 hrs after last dose; format: functional; method in brief: as §1
Rattus norvegicus [13] = assay: Effect on calcium transport in vitamin D-deficient weanling rat intestine assessed as increase in ratio of serosal to mucosal calcium level at 165 ug/kg, ip administered as 7 consecutive daily doses measured 24 hrs after last dose; format: functional; method in brief: as §1

Row | Compound | Ki (Vitamin D3 receptor [1]) [nM] | EC50 (HL-60 [2]) [nM] | EC50 (Vitamin D3 receptor [3]) [nM] | Ratio EC50 (HL-60 [4]) | fold change (FC) (Rattus norvegicus [5]) | fold change (FC) (Rattus norvegicus [6]) | fold change (FC) (Rattus norvegicus [7]) | fold change (FC) (Rattus norvegicus [8]) | fold change (FC) (Rattus norvegicus [9]) | fold change (FC) (Rattus norvegicus [10]) | Ratio (Rattus norvegicus [11]) | Ratio (Rattus norvegicus [12]) | Ratio (Rattus norvegicus [13])
1 | C=C1[C@H](O)CC(=C/C=C/CCC[C@@H](C)CCCC(C)(C)O)C[C@H]1O | 50 | 300 | 50 | 100 | -0.2 | 0.1 | 0.2 | – | – | – | – | – | –
2 | C=C1[C@H](O)CC(=C/C=C/C[C@@H](C)C[C@@H](C)CCCC(C)(C)O)C[C@H]1O | 10 | 300 | 90 | 100 | – | – | – | -0.2 | -0.2 | -0.1 | 0.4 | -0.5 | -0.9
3 | C=C1[C@H](O)CC(=C/C=C/C[C@H](C)C[C@@H](C)CCCC(C)(C)O)C[C@H]1O | 30 | 6 | 3 | 2 | – | – | – | – | – | – | – | – | –

More lines, main results first:

Row | Ki (Vitamin D3 receptor [1]) [nM] | EC50 (HL-60 [2]) [nM] | EC50 (Vitamin D3 receptor [3]) [nM] | Compound | Ratio EC50 (HL-60 [4]) | fold change (FC) (Rattus norvegicus [5]) | fold change (FC) (Rattus norvegicus [6]) | fold change (FC) (Rattus norvegicus [7]) | fold change (FC) (Rattus norvegicus [8]) | fold change (FC) (Rattus norvegicus [9]) | fold change (FC) (Rattus norvegicus [10]) | Ratio (Rattus norvegicus [11]) | Ratio (Rattus norvegicus [12]) | Ratio (Rattus norvegicus [13])
4 | 60 | > 1000 | > 100 | C=C1[C@H](O)CC(=C/C=C/C/C(C)=C/[C@@H](C)CCCC(C)(C)O)C[C@H]1O | >333 | – | – | – | – | – | – | – | – | –
5 | > 1000 | > 1000 | > 100 | C=C1[C@H](O)CC(=C/C=C\C/C(C)=C/[C@@H](C)CCCC(C)(C)O)C[C@H]1O | >333 | – | – | – | – | – | – | – | – | –
